S1P3 ag: S1P3 (human) receptor agonism; Q99500; S1P3 NFAT-BLA reporter cells, FRET ratio; relative to 1 µM S1P, basal subtracted; 0.1% of 60,000 active; activation, % at 4.5 µM;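 active = activation above the screen-wide mean plus 3 SD, cut at about 4.5% in these data, passing the limit was not always enough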
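Benchmarks: high control 1 µM S1P / System: stable CHO line with human S1P3, Gα16, NFAT-BLA reporter / Dosing: single compound concentration, 4.5 µM final / Timing: 4 h compound at 37 °C, 2 h substrate at RT / Measured by: FRET β-lactamase substrate fluorescence, excitation 405 nm, 460/535 nm emission ratio, background-subtracted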
D1 allo mod: allosteric modulators of human D1 dopamine receptor | HEK293 D1, CRE-luciferase, dopamine EC30 potentiation; actives deviate in either direction | B-score at 10 µM | 5.9% of 58,000 active | AID 641;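 active = luminescence count or its row- and column-corrected plate score outside the 99.7% band of the plate's sample wells, on either side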
S1P1 ag pot: agonists and agonism potentiators of human S1P1 receptor; 0.57% of 56,000 active; S1P1 CRE-bla cells, forskolin, beta-lactamase FRET, potentiator mode; S1P1 agonist co-added at EC20, 2 nM; 100% = saturating reference agonist, 0% = basal; AID 449; activation, % at 9.5 µM; P21453;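 active = activation above a cutoff set at the mean activation of all tested compounds plus 3 SD, cut at about 54% in these data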;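 note: forskolin at 4 µM as EC80 and the EC20 agonist is SEW2871; 100% = SEW2871 at its EC100 plus forskolin at EC80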
Target sequence (P21453 whole entry, looked up): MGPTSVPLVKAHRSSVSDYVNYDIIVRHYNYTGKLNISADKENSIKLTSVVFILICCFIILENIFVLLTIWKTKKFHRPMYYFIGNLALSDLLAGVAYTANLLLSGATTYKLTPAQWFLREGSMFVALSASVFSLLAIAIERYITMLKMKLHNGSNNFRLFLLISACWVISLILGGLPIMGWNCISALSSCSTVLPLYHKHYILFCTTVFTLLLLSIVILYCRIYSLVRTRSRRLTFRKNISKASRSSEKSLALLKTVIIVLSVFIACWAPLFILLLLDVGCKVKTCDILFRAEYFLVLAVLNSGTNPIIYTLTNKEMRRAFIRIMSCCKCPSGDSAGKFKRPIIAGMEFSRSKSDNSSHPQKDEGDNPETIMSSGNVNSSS
M1 antag: M1 muscarinic receptor (rat) antagonism; CHO-M1 cells, Fluo-4 calcium, ACh EC80 antagonist mode; active compounds read low; B-score at 10 µM; 3.4% of 64,000 active;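 active = calcium fluorescence response, raw or row-and-column corrected B-score, differing from the plate sample mean either way at a set confidence level, mostly lower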
TNAP act DEA: activates human TNAP at intermediate phosphate acceptor concentration; AID 813; activation factor at 20 µM; purified TNAP, CDP-star luminescence, 100 mM DEA, 30 min; active compounds read high; scale: 0 levamisole-inhibited, 1 vehicle-only enzyme; 64,000 tested, under 10 active;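 active = activation factor of at least 2 at 20 µM, relative to controls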
M1 ag: agonists of M1 muscarinic receptor; CHO-M1 cells, Fluo-4 calcium fluorescence, agonist mode; active compounds read high; B-score at 10 µM; 3% of 64,000 active;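 active = fluorescence rise, raw or as B-score row- and column-corrected plate score, outside the 99.7% band of its plate's samples, either direction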
D1 PAM confirm: D1 receptor (human) allosteric modulation, confirmed. shares compounds with D1 allo mod. HEK293 D1 CRE-luciferase, dopamine EC30 potentiation; active compounds read high. luminescence at 10 µM. 88% of 2,200 active. AID 642;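 active = luminescence in either of two replicates above the same-plate mean plus 3 SD of the low-dose dopamine control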
D1 no dopamine: D1 (human) signaling in absence of dopamine. 0.8% of 1,900 active. shares compounds with D1 allo mod. luminescence at 10 µM. AID 646. HEK293 D1 CRE-luciferase, luminescence, no dopamine; active compounds read high; in the data active = luminescence above about 3900
Isoprot counter: isoproterenol response counter-screen activity for D1 modulators. HEK293 D1 CRE-luciferase, isoproterenol EC30 counter-screen; active compounds read high. shares compounds with D1 allo mod. luminescence at 10 µM. 63% of 2,200 active;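 active = luminescence in either replicate above plate mean of wells with a partly effective reference agonist dose plus 3 SD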;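 note: isoproterenol raises cAMP through native beta-adrenoceptor Gs so signal bypasses D1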
* marks the source's active call; other numbers are inactive results; . = no result shown. This is a sample that favours compounds with a hit; in the whole collection about 11% have one here.

SMILES | S1P3 ag | D1 allo mod | S1P1 ag pot | M1 antag | TNAP act DEA | M1 ag | D1 PAM confirm | D1 no dopamine | Isoprot counter
COCCCn1c2nc3ccccc3nc2c2c(=O)n(CC3CCCO3)cnc21 (stereo not given) | -1.0 | 6.36* | -25.8 | 0.295 | 1 | 0.958 | 8104* | . | 2172
O=C(COc1ccccc1)Nn1cnc2ccccc21 | 0.1 | -0.511 | 8.6 | 0.355 | 0.9 | 0.0127 | . | . | .
CCC(=O)c1cc(F)c(N2CCN(S(=O)(=O)c3ccc(C)cc3)CC2)cc1C | -1.7 | -0.549 | 18.0 | -0.00581 | 0.8 | -0.319 | . | . | .
CCNC(=O)c1c(O)c2ccccc2[nH]c1=O | -0.2 | 11* | -19.1 | -0.465 | 1 | -0.0491 | 15428* | . | 2876*
COc1nc(N2CCCCCC2)nc(N2CCCCCC2)n1 | -1.9 | 0.0176 | 3.4 | 0.452 | 1 | -0.199 | . | . | .
COc1cccc(NS(=O)(=O)c2nc3nc(C)cc(C)n3n2)c1 | 1.3 | -0.612 | -26.4 | 0.0129 | 1 | 0.153 | . | . | .
CCOC(=O)c1c(C)c(C(=O)NCc2ccccc2OC)c(C)n1C | 1.0 | 3.59* | -39.3 | -1.92 | 0.9 | 0.163 | 7232* | 1476 | 3600
CCN=C1SC(CC(=O)Nc2ccccc2OCC)C(=O)N1CC (stereo not given) | -1.0 | 2.75* | -4.7 | -0.686 | 0.9 | 0.195 | 9772* | 1564 | 3300
C=CCn1c(N2CCCCCC2)nc2c1c(=O)[nH]c(=O)n2C | -0.2 | 6.42* | -13.7 | -0.534 | . | -0.141 | 12744* | 1604 | 4560*
Cc1ccc(-c2csc(N(CCCN3CCOCC3)C(=O)c3ccco3)n2)cc1 | -0.3 | -0.125 | 1.9 | 0.416 | 0.9 | 2.34 | . | . | .
COc1ccc(S(=O)(=O)NC(CC(=O)NCc2ccco2)c2ccco2)cc1 (stereo not given) | 0.4 | 0.608 | -18.1 | 0.186 | 1 | 0.507 | . | . | .
O=C(CSc1nnc(-c2ccc(Cl)cc2)o1)N1CCN(c2ccccc2)CC1 | 1.8 | -0.0823 | 5.8 | -1.11 | 0.9 | 0.233 | . | . | .
FC(F)Sc1nnc(-c2cccs2)n1-c1ccccc1 | -0.5 | 6.93* | . | 0.0958 | 0.9 | -0.114 | 13848* | 1504 | 3332*
CCOC(=O)N1CCN(S(=O)(=O)c2cccc3ccc(C)nc23)CC1 | 0.8 | -0.0407 | -13.7 | 0.224 | 1 | 0.0166 | . | . | .
CCCc1ccc(Oc2c(-c3ccc(O)c(C)c3O)n[nH]c2C)cc1 | -2.4 | 0.228 | 50.0 | 0.115 | 1.1 | -1.01 | . | . | .
C=CCN(c1ccccc1)S(=O)(=O)c1ccc2c(c1)oc(=O)n2C | 1.4 | -0.299 | 8.3 | -1.87 | 0.9 | -1.98 | . | . | .
O=C(NCc1nnc(SCC(=O)N2CCCC2)o1)c1ccccc1F | . | -0.475 | . | -1.12 | 0.9 | -0.498 | . | . | .
CCCn1c(=O)c(C(=O)NCc2ccncc2)c(O)c2ccccc21 | -0.5 | 5.2* | -41.4 | 0.00385 | 0.9 | -0.357 | 6720* | 1628 | 2880
CCOC(=O)c1sc(NC(=O)COC(=O)Cn2cnc3ccccc32)c(C(=O)OCC)c1C | 0.2 | 4.97* | -10.4 | -0.0985 | 0.9 | 0.647 | 9720* | 1652 | 2760
COc1cccc(C(c2nnnn2CCc2ccccc2)N2CCN(c3ccccc3)CC2)c1OC (stereo not given) | -0.6 | 0.0658 | 13.2 | -0.0238 | 0.9 | -0.0235 | . | . | .
CN(C)CCNc1nc(-c2ccco2)c2c(c1C#N)CC(C)(C)OC2 | -0.2 | . | -24.9 | -0.366 | 0.9 | -0.0772 | . | . | .
Cc1cc(-c2ccc(F)cc2)nc2cc(C(N)=O)nn12 | -2.1 | 10.3* | -8.7 | 0.703 | 0.9 | 0.596 | 15420* | 1800 | 4380*
CCCCN(CC)CCCNC(=O)c1cc2c(=O)n(C)c3ccccc3c2n1C | -0.3 | 0.233 | -42.6 | -1.37 | 0.9 | 0.018 | . | . | .
COc1ccc(-c2nnc(CSc3nc4ccccc4c(=O)n3CC(C)C)o2)cc1OC | 0.1 | 5.76* | -8.3 | 0.613 | 0.9 | -0.42 | 6848* | . | 3892*
